The values below come from publication PMC4863959 (Dalton transactions (Cambridge, England : 2003), 2016).

For data set [1], the system named is bovine Capthesin B. The conditions noted are these: read-out: bovine Cathepsin B IC50; cited from earlier work.
In data set [2] the test system is plasmid (pBR322) DNA. Nature of the data set: Electrophoresis mobility shift assay with plasmid DNA. The format is binding.
Data set [3] has as its system human breast adenocarcinoma MDA-MB 231 cell line. Nature of the data set: Cytotoxicity, XTT assay, MDA-MB-231 cells. Particulars: read-out: IC50 MDA-MB-231, 24h incubation. It counts as cell-based. In outline:
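Cells kept adherent in DMEM with penicillin/streptomycin and 10% FBS (37°C, 5% CO2/[…]). Seeded at 5×10^3 cells/well in phenol red-free, antibiotic-free DMEM with 10% FBS and 2 mM L-glutamine, and grown 24 h. Test compound added at 0.1–50 μM final for 24 h. XTT added at 0.3 mg/mL final for 4 h, then A450 read. Survival is the treated/untreated absorbance ratio. IC50 given as mean (±SE) of three independent experiments, triplicate microcultures per concentration.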

In data set [4] the target is Human serum albumin (HSA) (Homo sapiens, UniProt P02768). Nature of the data set: HSA tryptophan fluorescence quenching. Particulars: HSA 10 μM, complex 10–100 μM. The format is binding. Put shortly: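 HSA (10 μM) in phosphate buffer (pH 7.4) received ten successive additions from an 8 mM DMSO stock of test compound, giving final 10–100 μM. Trp emission was recorded at room temperature, 300–450 nm, excitation 295 nm, 240 s after each addition. Compound, buffer and DMSO fluorescence were negligible. Data were fitted to F0/F = 1 + KSV[Q].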

For data set [5], the system named is human cervical carcinoma cell line HeLa. Nature of the data set: Cytotoxicity, MTT assay, HeLa cells. It counts as cell-based. Particulars: read-out: IC50 HeLa, 24h incubation, 1% DMSO stock diluted with medium. Put shortly:
(§1)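 Cells were kindly donated by a university culture unit. They were grown in DMEM with 10% FBS and 1% penicillin/streptomycin/amphotericin B at 37°C and 5% CO2. Monolayers (~5×10^4) were grown 72 h, then exposed 24 h to test compound (0–100 μM; diluted from fresh DMSO stock; final DMSO ≤0.6% v/v). MTT was added for 3.5 h, formazan dissolved in DMSO, and A570 read (690 nm background). IC50 is mean ±SE of three experiments, triplicate microcultures.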
In general terms: Formazan colour is commonly taken as a measure of viable cells.

The test system of data set [6] is human breast adenocarcinoma cell line MCF7. Nature of the data set: Cytotoxicity, MTT assay, MCF-7 cells. It counts as cell-based. Particulars: read-out: IC50 MCF-7, 24h incubation. Put shortly: as §1
The subject of data set [7] is non-tumorigenic human embryonic kidney cells HEK-293T. Nature of the data set: Cytotoxicity, XTT assay, HEK-293T cells. The format is cell-based. Particulars: read-out: IC50 HEK-239T, 24h incubation. In outline: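 Cells were maintained in DMEM with 100 U/mL penicillin, 100 μg/mL streptomycin and 10% FBS, humidified, 37°C, 5% CO2/[…]. Seeding was 5×10^3 cells/well in phenol red-free, antibiotic-free DMEM with 10% FBS and 2 mM L-glutamine, grown 24 h. Test compound (final 0.1–50 μM) was given for 24 h or 48 h. XTT (final 0.3 mg/mL) ran 4 h, read at 450 nm. Survival was taken as treated/untreated absorbance. IC50 is mean ±SE of three experiments, triplicate microcultures.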

Data set [8] can be described thus: Stability in solution by 1H-NMR spectroscopy. The format is physicochemical. Particulars: D2O, PBS-D2O or neat DMSO-d6.
The subject of data set [9] is human colon adenocarcinoma cell line HT-29. Nature of the data set: Cytotoxicity, MTT assay, HT-29 cells. It counts as cell-based. Particulars: read-out: IC50 HT-29, 24h incubation. In outline:
as §1

Data set [10] has as its system MDA-MB-231 cells. Nature of the data set: ApoTox-Glo Triplex assay. Particulars: 10.7 μM, 24 h. The format is cell-based, human.

Chain of Human serum albumin (HSA) (P02768 25-609): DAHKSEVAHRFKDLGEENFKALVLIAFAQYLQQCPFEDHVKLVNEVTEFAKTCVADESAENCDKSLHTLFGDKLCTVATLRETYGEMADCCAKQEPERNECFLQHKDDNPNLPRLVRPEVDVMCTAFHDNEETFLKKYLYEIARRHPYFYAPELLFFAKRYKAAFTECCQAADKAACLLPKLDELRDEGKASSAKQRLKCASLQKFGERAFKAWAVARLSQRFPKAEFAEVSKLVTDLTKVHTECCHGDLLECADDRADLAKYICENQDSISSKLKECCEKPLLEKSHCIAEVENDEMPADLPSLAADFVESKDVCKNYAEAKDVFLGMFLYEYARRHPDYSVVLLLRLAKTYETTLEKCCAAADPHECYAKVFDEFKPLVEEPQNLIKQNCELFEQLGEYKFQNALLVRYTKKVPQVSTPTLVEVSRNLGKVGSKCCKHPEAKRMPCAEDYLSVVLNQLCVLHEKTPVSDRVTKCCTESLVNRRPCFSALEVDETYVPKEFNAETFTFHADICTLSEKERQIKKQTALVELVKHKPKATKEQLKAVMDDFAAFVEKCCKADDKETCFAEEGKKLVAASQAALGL

As for `Cc1ccc(C(C)C)cc1.[Cl][Ru]([Cl])[PH]12CN3CN(CN(C3)C1)C2` [RAPTA-C], the half-maximal inhibitory concentration (IC50) (commonly the concentration that gives 50% inhibition) in data set [1] is 2.5 µM.
For `Cc1ccccc1.[Cl][Ru]([Cl])[PH]12CN3CN(CN(C3)C1)C2` [RAPTA-T], the half-maximal inhibitory concentration (IC50) in [1] is 1.5 µM.
Regarding `N.N.[Cl][Pt][Cl]` [cisplatin, cis-diamminedichloroplatinum (II), reference compound], the “effect on electrophoretic mobility of plasmid DNA” value in data set [2] (37°C, 20 h, Tris/HCl buffer, drug/DNA ratio up to 2.0) is “both increase and decrease the mobility of the OC and the CCC forms”.
“G1-[[NCPh(o-N)Ru(η^6-p-cymene)Cl]Cl]4 [Compound 17]”: the concentration for half-maximal inhibition (IC50) came to 6.1 ± 1 µM in [3]; 8.1 ± 0.4 µM in data set [5]; 6.9 ± 0.5 µM in [6]; 10.7 µM in [7]; 5.6 ± 0.1 µM in data set [9]. In addition, the “shape of Stern-Volmer plot F0/F versus [Q]” value in data set [4] is reported as “positive deviation”. In addition, the “stability by 1H-NMR over 72 hours” value in data set [8] is “did not observe changes”. Moreover, the “interaction with plasmid DNA at acidic, neutral and basic pH” value in [2] (metal/DNAbp ratio 2.0, pH 6, 7 and 8) is given as “do not interact with plasmid (pBR322) DNA”. This molecule returned a necrotic cells in [10] of 27%. Moreover, the “reduction of MDA-MB-231 viability” value in [10] is on record as “ca. 58%”. The “treated cells remaining viable” value in data set [10] is recorded as 42%. The apoptotic cells in data set [10] (caspase-3/-7 activity) was found to be 16%.
